What was measured:
BRD2, BRD3 and BRD4 = assay: BET protein depletion by immunoblotting in TNBC cell lines; format: cell-based, human; settings: for concentration giving near-complete depletion of BRD2-4 proteins / effect on BET protein levels: TNBC cell lines; for effect on BET protein levels: immunoblotting
MDA-MB-468 cells = assay: Proteomic profiling; format: cell-based, human; settings: 2 h
TNBC cell lines [1] = assay: CellTiter Glo cell viability assay in a panel of 13 TNBC cell lines; format: cell-based, human; settings: for IC50: read-out: IC50 growth inhibition, in 9 of the 13 cell lines, 4 days
[2] = test system: caspase-3 and poly(ADP-ribose) polymerase (PARP); assay: Caspase-3 and PARP cleavage by immunoblotting; format: cell-based, human; settings: as low as
MCL1 = MCL1 expression by qRT-PCR and immunoblotting; format: cell-based, human; settings: for expression of BRD2 and MCL1: MDA-MB-468 cells, 12 h immunoblotting, JQ1 2000 nM, dBET1 500 nM
TNBC cell lines [3] = format: cell-based, human
WHIM24 PDX model = assay: WHIM24 PDX efficacy study; format: in vivo; settings: for antitumor activity: 3 times per week for 3 weeks; for weight loss or apparent toxicity: WHIM24 model
Procedure, shortened: (§1)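 SCID mice bearing MDA-MB-231 xenografts or serially passaged WHIM24 PDX tumours were randomised once tumours reached 80-200 mm3. Test compound was given IV in 10% PEG400: 3% Cremophor: 87% PBS, 3 times per week for 3 weeks. Tumour size and body weight were measured 2-3 times weekly. Volume was (length×width2)/2, and TGI used group medians. Data are mean ± SEM (n=7-8), with two-tailed t test versus vehicle.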

BET proteins [4] = assay: Pharmacodynamic analysis in WHIM24 tumors; format: in vivo, SCID mice
[5] = Pharmacokinetics in WHIM24 tumor-bearing mice; format: in vivo; settings: single dose 10 mg/kg, at 1 and 3 h; concentrations diminished rapidly
[6] = test system: MDA-MB-453 xenograft model; assay: MDA-MB-453 xenograft efficacy study; format: in vivo; settings: for weight loss or apparent toxicity: MDA-MB-453 model
Procedure, shortened: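 Five million MDA-MB-453 cells were implanted subcutaneously in SCID mice, which were randomised at tumour size 80-200 mm3. Dosing was IV in 10% PEG400: 3% Cremophor: 87% PBS, or oral in 2% TPGS: 98% PEG200. Tumours and body weight were measured every 2-3 days. Volume was (length×width2)/2, and TGI (%) = (Vc-Vt)/(Vc-Vo)×100 using medians. Two-tailed t test versus vehicle; n=7-8.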

[7] = test system: MDA-MB-231 xenograft model; assay: MDA-MB-231 xenograft efficacy study; format: in vivo; settings: for antitumor activity: IV; for weight loss or overt toxicity: MDA-MB-231 model
Procedure, shortened: as §1

[8] = test system: MDA-MB-468 xenograft model; assay: MDA-MB-468 xenograft efficacy study; format: in vivo, SCID mice; settings: 10 mg/kg, IV, 3 times per week for 2-3 weeks
[9] = PK analysis in MDA-MB-231 xenograft model; format: in vivo, mice; settings: MDA-MB-231 model
[10] = PK analysis in MDA-MB-468 xenograft model; format: in vivo, mice; settings: MDA-MB-468 model
normal mouse tissues = assay: Toxicity in immune-competent Balb/c mice; format: in vivo; settings: 5 mg/kg intravenously, daily, 5 days a week for 2 weeks
Procedure, shortened: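 Immune-competent Balb/c mice received test compound intravenously, daily, 5 days a week for 2 weeks. Animals were sacrificed at the end of treatment, and tissues were examined for damage.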

BRD4 = BRD4 (Mus musculus, UniProt Q9ESU6); assay: BRD4 protein in mouse liver tissue; format: in vivo; settings: single dose 5 mg/kg
BET proteins [11] = assay: PD analysis in MDA-MB-231 xenograft tumors; format: in vivo, SCID mice; settings: single dose 5 mg/kg, 1-3 h post drug exposure
BET proteins [12] = assay: PD analysis in MDA-MB-468 xenograft tumors; format: in vivo, SCID mice; settings: single dose 5 mg/kg, 1-3 h post drug exposure
BET proteins [13] = assay: Binding to BET proteins
TNBC cell lines [14] = assay: Annexin V-PI apoptosis flow cytometry analysis; format: cell-based, human

**Q.** Which “concentration giving near-complete depletion of BRD2-4 proteins” value (BRD2, BRD3 and BRD4; 1 h treatment) does the source give for `CCn1nc(C2CC2)cc1Nc1nc(C(=O)NCCCOCCOCCOCCCNc2cccc3c2C(=O)N(C2CCC(=O)NC2=O)C3=O)nc2[nH]c3cc(-c4c(C)noc4C)c(OC)cc3c12` (stereo not drawn) [BETd-246] here?
**A.** 30 to 100 nM

**Q.** And the “concentration giving near-complete depletion of BRD2-4 proteins” value (BRD2, BRD3 and BRD4; 3 h treatment)?
**A.** 10 to 30 nM

**Q.** What about the “decrease of BRD2, BRD3 and BRD4 protein levels” value (MDA-MB-468 cells; 100 nM, MDA-MB-468, p<0.05, only proteins decreased out of ~5500 quantified) of the same compound?
**A.** ≥ 2 fold

**Q.** And the IC90 (TNBC cell lines [1]; in 7 of the 13 cell lines)?
**A.** < 0.1 µM

**Q.** And the IC50 (TNBC cell lines [1])?
**A.** < 0.01 µM

**Q.** What about the “lowest concentration giving profound cleavage of caspase-3 and PARP” value [2] of the same compound?
**A.** 10 nM

**Q.** And the “lowest concentration giving significant down-regulation of MCL1 mRNA” value (MCL1; as low as, MDA-MB-468, 8 h, qRT-PCR)?
**A.** 10 nM

**Q.** And the “synergy in combination with BM-1197, ABT-263 and A-1155463” value (TNBC cell lines [3]; in 6 of the 7 cell lines)?
**A.** Modest to strong synergy

**Q.** And the “strong synergistic induction of apoptosis in combination with ABT-199” value (TNBC cell lines [3]; panel of TNBC cell lines)?
**A.** only observed in MDA-MB-468

**Q.** What about the antitumor activity (WHIM24 PDX model; 5 mg/kg, IV) of the same compound?
**A.** effectively inhibited WHIM24 tumor growth

**Q.** And the antitumor activity (WHIM24 PDX model; 10 mg/kg, during treatment)?
**A.** partial tumor regression

**Q.** And the “weight loss or apparent toxicity” value (WHIM24 PDX model)?
**A.** Neither BETi-211 nor BETd-246 caused significant weight loss

**Q.** And the “MCL1 protein levels in tumors” value (BET proteins [4]; as early as 3 h after treatment)?
**A.** markedly reduced

**Q.** And the “duration of BET protein reduction in tumors” value (BET proteins [4]; single IV dose 10 mg/kg)?
**A.** at least 9 h

**Q.** What about the “reduction of the levels of BET proteins in tumors” value (BET proteins [4]; single IV dose 10 mg/kg, as early as 1 h) of the same compound?
**A.** > 80%

**Q.** What about the “drug exposure in plasma and WHIM24 tumors” value [5] of the same compound?
**A.** reasonable drug exposure

**Q.** And the “weight loss or apparent toxicity” value [6]?
**A.** No significant weight loss

**Q.** What about the antitumor activity ([7]; 10 mg/kg, 3 times per week for 2-3 weeks) of the same compound?
**A.** very limited

**Q.** And the “weight loss or overt toxicity” value [7]?
**A.** Neither BETd-246 nor BETd-260 caused significant weight loss

**Q.** What about the antitumor activity [8] of the same compound?
**A.** no antitumor activity

**Q.** What about the “drug exposure in plasma and xenograft tumor tissue” value [9] of the same compound?
**A.** very limited drug exposure

**Q.** What about the “drug exposure in plasma and xenograft tumor tissue” value [10] of the same compound?
**A.** very limited drug exposure

**Q.** What about the “toxicity in normal mouse tissues” value (normal mouse tissues) of the same compound?
**A.** no significant toxicity

**Q.** And the “BRD4 protein in mouse liver tissue” value (BRD4)?
**A.** effectively reduce BRD4 protein

**Q.** What does the source list for `CCn1nc(C2CC2)cc1Nc1nc(C(=O)NCCCCCc2cccc3c2CN(C2CCC(=O)NC2=O)C3=O)nc2[nH]c3cc(-c4c(C)noc4C)c(OC)cc3c12` (stereo not drawn) [BETd-260]?
**A.** effect on BET protein levels (BRD2, BRD3 and BRD4): potently depleted BET proteins at low nanomolar concentrations; times more potent than BETd-246 in growth inhibition (TNBC cell lines [1]; TNBC cells): 2-7 times; antitumor activity ([7]; 5 mg/kg, 3 times per week for 3 weeks, compared with BETd-246 at 10 mg/kg): much stronger antitumor activity than BETd-246; weight loss or overt toxicity [7]: Neither BETd-246 nor BETd-260 caused significant weight loss; drug exposure in plasma and xenograft tumor tissue [9]: much higher than that of BETd-246; drug exposure in plasma and xenograft tumor tissue [10]: much higher than that of BETd-246; BET protein levels in xenograft tumors (BET proteins [11]): effectively reduced BET protein levels; BET protein levels in xenograft tumors (BET proteins [12]): effectively reduced BET protein levels

**Q.** What does the source list for `CCn1nc(C2CC2)cc1Nc1nc(COC)nc2[nH]c3cc(-c4c(C)noc4C)c(OC)cc3c12` [BETi-211]?
**A.** Ki (BET proteins [13]): < 0.001 µM; times more potent than RX-37, JQ-1, OTX-015 or IBET-762 (BET proteins [13]): 10-100 times; effect on BET protein levels (BRD2, BRD3 and BRD4): did not degrade BET proteins; increase of BRD2 protein level (MDA-MB-468 cells; 1000 nM, MDA-MB-468): 2 fold; growth inhibition (TNBC cell lines [1]; at 2.5 μM, achieved in 2 of the 13 cell lines): ≥ 90%; IC50 (TNBC cell lines [1]): < 1 µM; apoptosis induction (TNBC cell lines [14]; 1000 nM, 48 h treatment): 3-25%; synergism with either BM-1197 or ABT-263 (TNBC cell lines [3]): No clear synergism; weight loss or apparent toxicity (WHIM24 PDX model): Neither BETi-211 nor BETd-246 caused significant weight loss; tumor growth inhibition ([6]; 50 mg/kg, daily, 5 days a week for 2 weeks): failed to achieve tumor growth inhibition; weight loss or apparent toxicity [6]: No significant weight loss

**Q.** With `Cc1sc2c(c1C)C(c1ccc(Cl)cc1)=N[C@@H](CC(=O)OC(C)(C)C)c1nnc(C)n1-2` [JQ1] as the compound, how does the “expression of BRD2 and MCL1” value (MCL1) read?
**A.** increased expression of BRD2 and MCL1

**Q.** For `O=C1CCC(N2C(=O)c3ccccc3C2=O)C(=O)N1` (stereo not drawn) [Thalidomide, thalidomide, reference compound], which “effect on BET protein levels” value (BRD2, BRD3 and BRD4) is on record?
**A.** no significant effect

**Q.** And the “effect on apoptosis induction and cell proliferation” value (TNBC cell lines [14]; alone)?
**A.** no significant effect

**Q.** What does the source list for `Cc1sc2c(c1C)C(c1ccc(Cl)cc1)=N[C@@H](CC(=O)NCCCCNC(=O)COc1cccc3c1C(=O)N(C1CCC(=O)NC1=O)C3=O)c1nnc(C)n1-2` (stereo partly drawn) [dBET1, reference compound]?
**A.** BET protein depletion (BRD2, BRD3 and BRD4; 500 nM, MDA-MB-468 cells, 12 h): effectively depleted BET proteins; expression of BRD2 and MCL1 (MCL1): downregulated MCL1 expression
